Experimental data of several laboratories.
Matrix: plasma

CC(C)[C@](O)(c1ccc2cc(OC(F)F)c(OC(F)F)cc2c1)c1c[nH]nn1 — AUC(0-inf) (female human; oral; 750 mg; single dose): 84600 ng·h/mL
Cn1cc(-c2ccc(S(=O)(=O)[C@@H]3C[C@@H](C(=O)NC4(C#N)CC4)N(C(=O)C4(C(F)(F)F)CC4)C3)c(C(F)(F)F)c2)cn1 — AUC(0-inf) (human; oral; 3 mg; single dose, fasted, healthy volunteers): 229 ng·h/mL
O=C(/C=C/c1cccc(S(=O)(=O)Nc2ccccc2)c1)NO — AUC(0-inf) (human; intravenous; 1800 mg/m²; patients): 55200 ng·h/mL
CC(C)n1cc(C#N)c2cc(-n3cc(C(=O)O)cn3)ccc21 — AUC(0-inf) (human; oral; 10 mg; single dose, fasted, healthy volunteers): 1770 ng·h/mL
COc1ccc([C@@H]2CN(C(=O)[C@@H](O)CO)C[C@@]2(C)[C@@H](C)O)cc1OC1CN(c2ccc(C)cn2)C1 — AUC(0-inf) (human; oral; 10 mg; single dose, healthy volunteers): 3160 ng·h/mL
CS(=O)(=O)CCC#N — AUC(0-inf) (human; oral; 100 mg; single dose, fasted): 77000 ng·h/mL
C[C@@]1(c2cc(NC(=O)c3ccc(C#N)cn3)ccc2F)C=CSC(N)=N1 — AUC(0-inf) (human; oral; 90 mg; single dose): 8950 ng·h/mL
CC(C)(O)c1ccccc1-c1ccc2[nH]c(/C=C/c3ccc(C(F)(F)F)cc3)nc2c1 — AUC(0-inf) (male human; oral; 5 mg; single dose, fasted): 876 ng·h/mL
CC(C)(Sc1ccncc1-c1ccc(C#N)c2ccccc12)C(=O)O — AUC(0-inf) (male human; oral; 40 mg; single dose, fasted, healthy volunteers): 1270 ng·h/mL
CCc1nc2c(C)cc(N3CCN(CC(=O)N4CC(O)C4)CC3)cn2c1N(C)c1nc(-c2ccc(F)cc2)c(C#N)s1 — AUC(0-inf) (human; oral; 600 mg; single dose, fasted, healthy volunteers): 36600 ng·h/mL
O=C(Nc1c(Cl)cncc1Cl)c1ccc(OC(F)F)c(OCC2CC2)c1 — AUC(0-inf) (human; oral; 0.25 mg; single dose, fasted): 33.8 ng·h/mL
CO[C@H]1CC[C@H](N2C(=O)CNc3ncc(-c4ccc(C(C)(C)O)nc4)nc32)CC1 — AUC(0-inf) (human; oral; 30 mg; patients): 1230 ng·h/mL
